Key:
[1] = Stability of stock and working standard solutions at refrigerated conditions; assay type: physicochemical; details: for stability of stock solutions (1 mg mL^−1): refrigerator (8 °C), at least one month, DMSO/acetonitrile; for Recovery (%): 30 days at 8 °C
Outline: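 Stocks were made at 1 mg mL−1: analyte dissolved in 1 mL DMSO, made up with acetonitrile. They were held refrigerated at 8 °C. Working solutions were diluted in acetonitrile to 5–500 ng mL−1, with internal standard at 200 ng mL−1.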

[2] = Pharmacokinetic study in rats after single oral dose of DUV; assay type: in vivo, Wistar rat
Outline: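 Male Wistar rats (250 ± 30 g), acclimatised 7 days and fasted 12 h with free water, got one oral gavage dose of 25 mg kg−1 in 1% DMSO/saline. About 300 µL heparinised blood was drawn predose and at 0.25–12 h. Plasma was spun at 4500 rpm, 4 °C, 30 min, stored at −20 °C, then quantified by UPLC-ESI-MS/MS. Non-compartmental analysis, 5 rats.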

[3] = Stability studies of DUV in human plasma samples; assay type: in vitro ADME
Outline: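 Blank human plasma was spiked at 15, 150 and 400 ng mL−1 with internal standard at 200 ng mL−1. Exposures: ~48 h in the autosampler, ~6 h at room temperature, three −80 °C/room-temperature freeze–thaw cycles, or 60 days at −80 °C. Samples were precipitated with an equal volume of mobile phase, vortexed, spun, filtered and run by C18 UPLC-ESI-MRM. Mean of 3.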

[4] = male, Wistar, rat, plasma, po, 25 mg/kg
[5] = rat plasma, single oral 25 mg kg^−1, mean of 5

## Cc1cc(Nc2ncc(Cl)c(Nc3ccccc3S(=O)(=O)C(C)C)n2)c(OC(C)C)cc1C1CCNCC1 [CRB, Ceritinib]
[1]
  stability of stock solutions (1 mg mL^−1): stable

## C[C@H](Nc1ncnc2nc[nH]c12)c1cc2cccc(Cl)c2c(=O)n1-c1ccccc1 [DUV, 8-chloro-2-phenyl-3-[(1S)-1-(7H-purin-6-ylamino)ethyl]isoquinolin-1-one]
[2]; [4]
  Cmax: 3800 ng/mL
  MRT: 1.04 h
  Tmax: 1.83 h
  half-life: 43.2 min
  k el: 0.000269 s⁻¹
[2]; [5]
  Area under curve ration (AUC0–t/AUC0–∞): 95.69%
  Clearance (CL): 0.85 L/h/kg
  Elimination half-life time (t1/2): 0.72 h⁻¹
  Volume of distribution (Vd): 0.88 L/kg
[3]; 60 days at −80 °C, spiked conc. 5 ng mL^−1, mean of 3
  Recovery (%): 101.51%
[3]; 60 days at −80 °C, spiked conc. 15 ng mL^−1, mean of 3
  Recovery (%): 99.84%
[3]; 60 days at −80 °C, spiked conc. 150 ng mL^−1, mean of 3
  Recovery (%): 101.19%
[3]; 60 days at −80 °C, spiked conc. 400 ng mL^−1, mean of 3
  Recovery (%): 99.87%
[3]; Autosampler (48 h), spiked conc. 5 ng mL^−1, mean of 3
  Recovery (%): 100.12%
[3]; Autosampler (48 h), spiked conc. 15 ng mL^−1, mean of 3
  Recovery (%): 95.89%
[3]; Autosampler (48 h), spiked conc. 150 ng mL^−1, mean of 3
  Recovery (%): 98.42%
[3]; Autosampler (48 h), spiked conc. 400 ng mL^−1, mean of 3
  Recovery (%): 103.28%
[3]; Bench top (6 h), room temperature, spiked conc. 5 ng mL^−1, mean of 3
  Recovery (%): 99.52%
[3]; Bench top (6 h), room temperature, spiked conc. 15 ng mL^−1, mean of 3
  Recovery (%): 100.21%
[3]; Bench top (6 h), room temperature, spiked conc. 150 ng mL^−1, mean of 3
  Recovery (%): 101.43%
[3]; Bench top (6 h), room temperature, spiked conc. 400 ng mL^−1, mean of 3
  Recovery (%): 99.26%
[3]; autosampler storage settings
  time stable under autosampler storage settings: ≥ 48 h
[3]; human, human plasma (spiked QC samples)
  recovery: 95.9 to 103%
[3]; room temperature, bench
  time stable in plasma samples on the bench: at least 6 hours
[3]; three freeze–thaw cycles
  stability during freeze–thaw cycles: stable
[3]; −80 °C for 60 days
  stability at long-term storage: stable
[1]; spiked conc. 5 ng mL^−1, mean of 3
  Recovery (%): 96.94%
[1]; spiked conc. 15 ng mL^−1, mean of 3
  Recovery (%): 103.24%
[1]; spiked conc. 150 ng mL^−1, mean of 3
  Recovery (%): 101.02%
[1]; spiked conc. 400 ng mL^−1, mean of 3
  Recovery (%): 96.27%
[1]; 30 days at refrigerated conditions (8 °C)
  stability of stock and working standard solutions: stable
[1]
  stability of stock solutions (1 mg mL^−1): stable
